Source: BindingDB's records for doi:10.1021/jm200203f (Washington University, 2011)

Key:
D(2) dopamine receptor = D(2) dopamine receptor (Homo sapiens, UniProt P14416); test: Displacement of [125I]IABN from human dopamine D2 long receptor expressed in HEK293 cells after 60 mins by gamma counting
D(3) dopamine receptor = D(3) dopamine receptor (Homo sapiens, UniProt P35462); test: Displacement of [125I]IABN from human dopamine D3 receptor expressed in HEK293 cells after 60 mins by gamma counting
D(3) dopamine receptor, sequence (P35462 as listed by the source): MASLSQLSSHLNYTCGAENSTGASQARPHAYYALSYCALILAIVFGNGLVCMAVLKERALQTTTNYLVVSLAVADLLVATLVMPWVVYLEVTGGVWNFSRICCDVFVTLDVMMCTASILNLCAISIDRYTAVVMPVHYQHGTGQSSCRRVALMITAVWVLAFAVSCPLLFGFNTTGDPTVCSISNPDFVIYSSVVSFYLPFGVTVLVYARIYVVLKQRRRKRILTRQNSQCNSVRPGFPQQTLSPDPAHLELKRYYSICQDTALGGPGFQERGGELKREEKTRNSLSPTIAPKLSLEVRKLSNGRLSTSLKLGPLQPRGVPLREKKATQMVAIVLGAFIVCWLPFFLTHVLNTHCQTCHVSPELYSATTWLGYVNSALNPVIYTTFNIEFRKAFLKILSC

[1] = target: T1, 5-hydroxytryptamine receptor 1A (Homo sapiens, UniProt P08908); test: Displacement of [3H]8-OH-DPAT from human 5HT1A receptor after 60 mins by liquid scintillation counting
T1 sequence (P08908 whole entry): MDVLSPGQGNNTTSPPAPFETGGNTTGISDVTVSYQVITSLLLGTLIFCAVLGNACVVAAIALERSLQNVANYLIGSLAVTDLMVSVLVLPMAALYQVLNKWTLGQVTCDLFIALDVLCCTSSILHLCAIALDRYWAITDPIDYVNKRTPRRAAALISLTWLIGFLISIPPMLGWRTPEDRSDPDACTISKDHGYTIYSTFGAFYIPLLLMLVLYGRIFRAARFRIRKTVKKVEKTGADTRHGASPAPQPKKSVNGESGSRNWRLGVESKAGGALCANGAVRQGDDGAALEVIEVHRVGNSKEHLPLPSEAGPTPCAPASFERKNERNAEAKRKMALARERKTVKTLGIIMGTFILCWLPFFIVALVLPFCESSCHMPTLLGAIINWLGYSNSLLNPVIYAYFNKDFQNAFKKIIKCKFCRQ
In short: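 Inhibitor spanned 0.1 nM–10 µM or 0.01 nM–1 µM; 10 µM WAY-100635 defined nonspecific binding. Cold wash, filtration, scintillation counting; IC50 by nonlinear regression.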

[2] = target: Sigma non-opioid intracellular receptor 1 (Cavia porcellus, UniProt Q60492); test: Displacement of (+)-[3H]pentazocine from sigma 1 receptor in guinea pig brain membrane homogenates after 90 mins by liquid scintillation counting
Sigma non-opioid intracellular receptor 1, sequence (Q60492 whole entry): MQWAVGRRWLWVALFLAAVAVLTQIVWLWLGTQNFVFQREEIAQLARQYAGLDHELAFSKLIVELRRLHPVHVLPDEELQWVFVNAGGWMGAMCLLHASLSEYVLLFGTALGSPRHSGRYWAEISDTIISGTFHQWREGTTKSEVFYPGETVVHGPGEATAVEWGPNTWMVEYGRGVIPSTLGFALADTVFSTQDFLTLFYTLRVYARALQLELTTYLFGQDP

[3] = target: T2, Vesicular acetylcholine transporter (Homo sapiens, UniProt Q16572); test: Displacement of (-)-[3H]vesamicol from human VAChT expressed in rat PC12 A123.7 cells after 20 hrs
T2 sequence (Q16572 whole entry): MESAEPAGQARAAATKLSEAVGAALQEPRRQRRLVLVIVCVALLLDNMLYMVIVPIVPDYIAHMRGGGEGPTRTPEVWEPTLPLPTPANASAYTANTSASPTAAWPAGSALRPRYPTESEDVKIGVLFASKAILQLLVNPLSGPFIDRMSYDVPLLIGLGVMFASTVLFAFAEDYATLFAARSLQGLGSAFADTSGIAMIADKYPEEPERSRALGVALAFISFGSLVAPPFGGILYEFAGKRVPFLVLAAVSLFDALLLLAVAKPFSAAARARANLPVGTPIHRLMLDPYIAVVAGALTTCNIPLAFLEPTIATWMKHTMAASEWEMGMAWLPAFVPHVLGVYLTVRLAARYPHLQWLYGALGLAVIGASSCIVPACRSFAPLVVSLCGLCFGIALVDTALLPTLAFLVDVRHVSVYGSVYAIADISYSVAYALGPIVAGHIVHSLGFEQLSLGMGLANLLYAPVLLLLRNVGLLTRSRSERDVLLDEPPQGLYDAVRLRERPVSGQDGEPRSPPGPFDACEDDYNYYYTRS

D(2) dopamine receptor, sequence (P14416 whole entry): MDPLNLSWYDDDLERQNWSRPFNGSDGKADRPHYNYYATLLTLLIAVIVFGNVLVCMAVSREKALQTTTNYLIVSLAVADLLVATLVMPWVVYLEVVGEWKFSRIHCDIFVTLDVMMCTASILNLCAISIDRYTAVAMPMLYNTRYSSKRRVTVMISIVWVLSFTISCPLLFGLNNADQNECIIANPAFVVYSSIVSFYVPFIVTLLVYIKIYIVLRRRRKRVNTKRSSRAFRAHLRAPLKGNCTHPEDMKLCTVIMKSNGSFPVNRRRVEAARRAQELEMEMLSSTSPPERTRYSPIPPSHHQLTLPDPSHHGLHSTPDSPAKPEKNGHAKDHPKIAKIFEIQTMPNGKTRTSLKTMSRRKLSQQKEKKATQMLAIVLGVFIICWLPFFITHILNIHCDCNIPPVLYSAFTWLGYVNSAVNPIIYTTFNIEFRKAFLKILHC

Ki (D(2) dopamine receptor) [nM] | Ki (D(3) dopamine receptor) [nM] | Ki [1] [nM] | Ki [2] [nM] | Compound | Ki [3] [nM]
1490 | > 15000 | – | – | COc1ccc(C(=O)C2CCN([C@H]3CCN(Cc4ccc(F)cc4)C[C@@H]3O)CC2)cc1 | –
– | – | – | 208 | COc1ccc(C(=O)C2CCN([C@H]3CN(Cc4ccccc4)CC[C@@H]3O)CC2)cc1 | 36

Further lines, the molecule ahead of its results:

Compound | Ki (D(2) dopamine receptor) [nM] | Ki (D(3) dopamine receptor) [nM] | Ki [1] [nM] | Ki [2] [nM] | Ki [3] [nM]
O=C(c1ccc(F)cc1)C1CCN([C@H]2CCN(Cc3ccc(F)cc3)C[C@@H]2O)CC1 | 1350 | > 20000 | 2540 | 0.48 | –
COc1ccc(C(=O)C2CCN([C@H]3CN(Cc4cccnc4)CC[C@@H]3O)CC2)cc1 | – | – | – | 2220 | 107
O=C(c1ccc(F)cc1)C1CCN([C@H]2CN(Cc3cccnc3)CC[C@@H]2O)CC1 | – | – | – | 1160 | 237
O=C(c1ccc(F)cc1)C1CCN([C@H]2CCN(C(=O)c3ccc(F)cc3)C[C@@H]2O)CC1 | – | – | – | 3140 | 3600
